Assay results published in ChEMBL document CHEMBL1156478, “Loss of huntingtin function complemented by small molecules acting as repressor element 1/neuron restrictive silencer element silencer modulators” (J Biol Chem, 2007).
Active and inactive are the calls of the source. The rule behind the calls is not given here.

What was measured:
ST14A [1] = experiment: […] of REST/NRSF-coupled repression of luciferase tagged rat RE1/NRSE BDNF promoter activity expressed in ST14A cells at 75 nM assessed as increase in luciferase activity; type: cell-based
How it was run: (§1)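 Stable ST14A clone carrying RE1/NRSE(BDNF)-firefly luciferase, selected for DN:REST responsiveness; cells in 96 wells exposed after adhesion to compounds (DMSO, 10 mM stock) in triplicate, 72 h; luciferin added, luminescence expressed as RLU per µg protein (BCA), relative to untreated; EC50 from dose–response.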

ST14A [2] = experiment: Increase in E2F1 mRNA expression in rat ST14A cells after 72 hrs by RT-PCR relative to control; type: functional, cell-based
How it was run: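 E2F1 SYBR Green real-time PCR after 72 h exposure: 95 °C 10 min, then 40 × (95 °C 15 s, 60 °C 1 min), fluorescence read at 60 °C, melt curve 55–94 °C; normalized to β-actin, fold over untreated cells; triplicate reactions.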

ST14A [3] = experiment: Increase in REST/NRSF mRNA expression in rat ST14A cells after 72 hrs by RT-PCR relative to control; type: functional, cell-based
How it was run: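 REST/NRSF transcript by SYBR Green real-time PCR after 72 h exposure: 95 °C 3 min, then 45 × (95 °C 30 s, 60 °C 30 s, 72 °C 30 s), melt curve 55–94 °C; normalized to β-actin, fold over untreated; triplicate reactions.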

ST14A [4] = experiment: Increase in BDNF protein expression in rat ST14A cells expressing RE1/NRSE BDNF promoter after 72 hrs by ELISA relative to control; type: functional, cell-based
How it was run: (§2)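 BDNF protein after 72 h compound exposure: lysis in Tris-HCl pH 7.5, 150 mM NaCl, 1% Triton X-100, 10% glycerol, EDTA/EGTA, protease inhibitors; homogenized, sonicated, centrifuged 15 min at 4 °C; supernatant assayed by BDNF immunoassay, normalized to BCA total protein; fold over untreated cells.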

ST14A [5] = experiment: Increase in BDNF mRNA expression in rat ST14A cells expressing RE1/NRSE BDNF promoter after 72 hrs by RT-PCR relative to control; type: functional, cell-based
How it was run: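 Cells treated 72 h; total RNA (1 µg) reverse transcribed, three independent reactions per RNA stock, triplicate SYBR Green real-time PCR with 25 ng cDNA, 0.2 µM primers; BDNF cycling 95 °C 10 min then 40 × (95 °C 10 s, 56 °C 10 s, 72 °C 20 s), melt-curve check; normalized to β-actin, fold over untreated; three independent experiments.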

[6] = Increase in BDNF protein expression in […]/HdhQ11 cells expressing homozygous mutant huntingtin gene at 200 nM after 72 hrs by ELISA relative to control; type: functional; how it was run: as §2
neural = experiment: Increase in BDNF protein expression in neural cells overexpressing huntingtin mutant gene after 72 hrs by ELISA relative to control; type: functional, cell-based; how it was run: as §2
ST14A [7] = experiment: […] of REST/NRSF-coupled repression of luciferase tagged rat RE1/NRSE BDNF promoter activity expressed in ST14A cells at 25 nM assessed as increase in luciferase activity; type: cell-based; details: TDE = time-dependent effect
ST14A [8] = experiment: Increase in RE1/NRSE promoter regulated muscarinic M4 receptor mRNA expression in rat ST14A cells at 200 nM after 72 hrs by RT-PCR relative to control; type: functional, cell-based
How it was run: (§3)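 72 h exposure; SYBR Green real-time PCR for synapsin I and M4: 95 °C 3 min, then 40 × (95 °C 30 s, 58 °C 30 s, 72 °C 30 s), melt curve 55–94 °C; normalized to β-actin, fold over untreated; triplicate reactions.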

ST14A [9] = experiment: Increase in RE1/NRSE promoter regulated synapsin I mRNA expression in rat ST14A cells at 200 nM after 72 hrs by RT-PCR relative to control; type: functional, cell-based; how it was run: as §3
ST14A [10] = experiment: (§4) […] of REST/NRSF-coupled repression of luciferase tagged rat RE1/NRSE BDNF promoter activity expressed in ST14A cells assessed as increase in luciferase activity; type: cell-based; how it was run: as §1
[11] = as §4; type: cell-based; how it was run: as §1
STHdhQ11/HdhQ11 [12] = experiment: Effect on REST/NRSF translocation in mouse STHdhQ11/HdhQ11 cells expressing homozygous mutant huntingtin gene
ST14A [13] = experiment: Induction of REST/NRSF-coupled repression of luciferase tagged rat RE1/NRSE BDNF promoter activity expressed in ST14A cells at 10 nM assessed as increase in luciferase activity; type: cell-based
How it was run: (§5)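 ST14A rat neural cells stably carrying RE1/NRSE(BDNF)-luciferase reporter (DiaNRSE-Luc8 clone), grown in DMEM/10% heat-inactivated FBS at 33 °C, 5% CO2. Compounds from 10 mM DMSO stocks added to cells plated the day before; 72 h exposure in 96-well format, triplicate. Firefly luciferase read after luciferin, expressed as RLU per µg protein (BCA) relative to untreated cells.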

ST14A [14] = experiment: Induction of REST/NRSF-coupled repression of luciferase tagged rat RE1/NRSE BDNF promoter activity expressed in ST14A cells at 5 nM assessed as increase in luciferase activity; type: cell-based; how it was run: as §5
STHdhQ11/HdhQ11 [15] = experiment: Increase in cell viability of stress-exposed […]/HdhQ11 cells expressing homozygous mutant huntingtin gene at 25 nM after 48 hrs by MTT assay; type: functional, cell-based
How it was run: (§6)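 Cells plated at 80,000/well in triplicate, 24 h at 33 °C, washed, switched to serum-deprived medium at 37 °C as stress, with or without compound; MTT read 48 h after treatment, formazan at 560 nm after 1 h at 37 °C; three independent experiments.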

Mus musculus = organism: Mus musculus; experiment: Effect on cell proliferation of stress-exposed mouse STHdhQ11/HdhQ11 cells expressing homozygous mutant huntingtin gene assessed as BrdUrd incorporation
[16] = Increase in cell viability of stress-exposed […]/HdhQ11 cells expressing homozygous mutant huntingtin gene at 50 nM after 48 hrs by MTT assay; type: functional; how it was run: as §6
[17] = Increase in BDNF protein expression in […]/HdhQ11 cells expressing homozygous mutant huntingtin gene at 50 nM after 72 hrs by ELISA relative to control; type: functional; how it was run: as §2

## COc1ccc(Nc2nc(-c3c(C)nc4cc(C)ccn34)cs2)cc1
ST14A [1]
  Activity: Active
ST14A [2]
  Activity: inactive
ST14A [3]
  Activity: inactive
ST14A [4]
  Activity: Dose-dependent effect
ST14A [5]
  Activity: Dose-dependent effect
[6]
  fold change (FC): 2
neural
  Activity: Active
ST14A [7]
  Activity: tde
ST14A [8]
  Activity: Active
ST14A [9]
  Activity: Active
ST14A [10]
  Activity: Dose-dependent effect
[11]
  EC50: 12 nM
STHdhQ11/HdhQ11 [12]
  Activity: inactive

## O=C(CCCCCCC(=O)Nc1ccccc1)NO
ST14A [2]
  Activity: Active
ST14A [3]
  Activity: Active

## CN[C@@H]1C[C@H]2O[C@@](C)([C@@H]1OC)n1c3ccccc3c3c4c(c5c6ccccc6n2c5c31)C(=O)NC4
ST14A [13]
  Activity: inactive

## CC(/C=C/C(=O)NO)=C\[C@@H](C)C(=O)c1ccc(N(C)C)cc1
ST14A [1]
  Activity: Active
ST14A [10]
  Activity: Dose-dependent effect

## O=C(O)CC[N+](=O)[O-]
ST14A [14]
  Activity: inactive
ST14A [13]
  Activity: inactive

## Cc1ccn2c(-c3csc(Nc4ccc(N(C)C)cc4)n3)c(C)nc2c1
STHdhQ11/HdhQ11 [15]
  Activity: Active
ST14A [1]
  Activity: Active
Mus musculus
  Activity: inactive
ST14A [2]
  Activity: inactive
ST14A [3]
  Activity: inactive
ST14A [4]
  Activity: Dose-dependent effect
ST14A [5]
  Activity: Dose-dependent effect
[16]
  Activity: 17%
[6]
  fold change (FC): 2
neural
  Activity: Active
ST14A [8]
  Activity: Active
ST14A [9]
  Activity: Active
[11]
  EC50: 20 nM
STHdhQ11/HdhQ11 [12]
  Activity: inactive

## Cc1nc2ncccn2c1-c1csc(Nc2ccc(N(C)C)cc2)n1
[17]
  fold change (FC): 1.6
ST14A [1]
  Activity: Active
ST14A [2]
  Activity: inactive
ST14A [3]
  Activity: inactive
ST14A [4]
  Activity: Dose-dependent effect
ST14A [5]
  Activity: Dose-dependent effect
neural
  Activity: Active
ST14A [8]
  Activity: Active
ST14A [9]
  Activity: Active
[11]
  EC50: 20 nM
STHdhQ11/HdhQ11 [12]
  Activity: inactive
